# The list is not random: actives were taken first. Their share in the collection is about 2.5%.
# CTSL1 counter – blocks F. hepatica cathepsin L1 in PFM18AAP counter-screen | recombinant F. hepatica cathepsin L1, Z-Leu-Arg-MCA fluorescence | inhibition, % at 5.96 µM | 300,000 compounds, 0.49% hits;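 active = inhibition above the mean of all tested compounds plus 3 SD, set per screening campaign, cut at about 17% in these data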;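 also: 0% = plate median of test compound wells and 100% = 1 µM Z-Phe-Ala-diazomethylketone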
# PRMT1 FP inh – blocks human protein arginine methyltransferase 1; recombinant PRMT1, activity-based probe fluorescence polarization; 370,000 compounds, 1.3% hits; inhibition, % at 2.79 µM; Q99873;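 active = inhibition above about 21% made by adding two undisclosed values, limit read from the data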
# GSTO1 inh – blocks human GSTO1 in RBBP9 counter-screen; recombinant GSTO1, activity-based probe fluorescence polarization; P78417; AID 1974; 300,000 compounds, 1.1% hits; inhibition, % at 5.96 µM;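 active = inhibition above the campaign mean inhibition plus 3 SD, cut at about 35% in these data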;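 also: 0% = GSTO1-1 with DMSO and 100% = wells lacking GSTO1-1 enzyme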
# Target sequence (P78417 whole entry, looked up): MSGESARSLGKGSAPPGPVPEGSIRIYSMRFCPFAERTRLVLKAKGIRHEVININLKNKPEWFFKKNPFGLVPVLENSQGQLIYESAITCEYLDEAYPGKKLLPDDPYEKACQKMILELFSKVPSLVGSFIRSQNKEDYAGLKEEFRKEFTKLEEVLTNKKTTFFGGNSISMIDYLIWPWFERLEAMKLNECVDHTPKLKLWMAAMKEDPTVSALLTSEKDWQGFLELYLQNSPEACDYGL
# TDP2 inh – TDP2 (human) inhibition, absorbance primary screen; O95551; recombinant TDP2, T5PNP hydrolysis, p-nitrophenol absorbance 415 nm; inhibition, % at 12.8 µM; 370,000 compounds, 0.34% hits;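 active = inhibition above the mean of all tested compounds plus 3 SD, set per campaign, cut at about 25% in these data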;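 also: 0% = DMSO with enzyme and 100% = buffer with substrate but no TDP2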
# Target sequence (O95551 whole entry, looked up): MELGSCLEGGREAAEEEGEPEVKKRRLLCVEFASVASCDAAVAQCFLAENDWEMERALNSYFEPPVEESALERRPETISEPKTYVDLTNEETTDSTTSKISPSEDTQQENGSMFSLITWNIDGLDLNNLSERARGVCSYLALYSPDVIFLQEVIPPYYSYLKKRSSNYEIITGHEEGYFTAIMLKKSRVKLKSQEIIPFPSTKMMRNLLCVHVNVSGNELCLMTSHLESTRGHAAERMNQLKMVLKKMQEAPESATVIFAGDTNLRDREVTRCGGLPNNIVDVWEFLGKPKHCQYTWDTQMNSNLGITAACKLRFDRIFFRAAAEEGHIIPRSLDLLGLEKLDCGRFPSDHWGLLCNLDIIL
#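 Test system: human TDP2 enzyme; Input: 120 nM TDP2 per well; Buffer or medium: Mg2+-containing Tris-HCl buffer, pH 7.5; Reagent: 5 mM T5PNP; Dosing: 12.8 µM single point, 1% DMSO; Incubation: reaction 2 h, 37 °C; Detection: p-Nitrophenol epi absorbance; Read-out: % inhibition relative to enzyme-containing and enzyme-free wells; Replicates: single well per compound.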
# PAD4 inh – inhibitors of human PAD4. 330,000 compounds, 0.41% hits. Q9UM07. AID 485272. recombinant PAD4, RCA probe fluorescence polarization. inhibition, % at 6.36 µM;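 active = percent inhibition above a cutoff equal to the mean of all tested compounds plus 3 SD, cut at about 15% in these data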;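 also: 0% = PAD4 with RCA probe and DMSO and 100% = probe without PAD4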
# PAD4 confirm – confirmation of human PAD4 inhibitors; 1,200 compounds, 28% hits; shares compounds with PAD4 inh; recombinant PAD4, RCA probe fluorescence polarization; inhibition, % at 6.36 µM;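 active = mean inhibition across replicates above the hit cutoff set by the earlier primary screen, cut at about 15% in these data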;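 also: inhibitors block active-site labeling by the probe so polarization falls; 0% = PAD4 with probe and DMSO and 100% = probe without PAD4 enzyme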
# * = called active by the depositor; . = not tested or not shown.
SMILES,CTSL1 counter,PRMT1 FP inh,GSTO1 inh,TDP2 inh,PAD4 inh,PAD4 confirm
CCOc1cc(OCC)cc(C(=O)N2CCC[C@@H]2C(=O)N2CCC[C@@H]2C(=O)NCc2cccc(OC)c2)c1,.,0,.,-3,.,.
CC(=O)c1ccc(Sc2nnnn2-c2ccccc2)c([N+](=O)[O-])c1,2,1,13,8,17*,14
O=C(O)CCN1C(=O)C2C3CC(C2C1=O)C1C(c2ccccc2)c2sc(=O)[nH]c2SC31 (centres undefined),-2,9,3,6,17*,-5
Cc1ccc(S(=O)(=O)/N=C(/Sc2ccccc2C(=O)O)c2ccccc2)cc1,-2,4,5,1,18*,25*
Cc1cc(SC#N)cc(C)c1NC(=O)CCl,-2,15,66*,-2,25*,3
NC(=S)NNc1cccc2cccnc12,3,21,62*,15,29*,5
O=C(/C=C/c1ccccc1)C1=C(O)C(=O)N(CCO)C1c1ccccc1[N+](=O)[O-] (centres undefined),2,1,7,-4,24*,-1
Cc1c(C(c2cccc(O)c2)c2c(C)n(C)n(-c3ccccc3)c2=O)c(=O)n(-c2ccccc2)n1C,-1,0,0,3,1,.
CCCCN1C[C@@H](COCc2ccccc2)Oc2cccc(F)c2S1(=O)=O,.,-1,.,-6,.,.
CCOc1ccc2nc(NC(=O)c3ccco3)sc2c1,0,2,2,-22,17*,13
O=C(COC(=O)c1ccc(S(=O)(=O)C(F)F)cc1)Nc1ccccc1C(=O)NC1CC1,.,-7,.,2,15*,4
Cc1ccc2c(c1)sc(-c1ccc(N(C)C)cc1)[n+]2C,9,18,3,2,19*,-2
Oc1ccc2ccccc2c1C=NCc1ccccc1,3,4,34,-4,19*,-2
CSCc1cccc(C(=O)OC(C)C(=O)Nc2c(C)n(C)n(-c3ccccc3)c2=O)c1 (centres undefined),.,-1,.,-1,24*,6
COc1ccc(CCNC(=O)C(=O)NCC2OCCN2S(=O)(=O)c2ccc(Cl)cc2)cc1 (centres undefined),3,1,3,3,-1,.
Cc1cc(C)n(C(=O)/C(C#N)=N\Nc2ccccc2[N+](=O)[O-])n1,2,0,-4,-11,-1,.
CC(=O)C1(C(=O)Nc2cc(C)cc(C)c2)CC(c2ccccn2)=NO1 (centres undefined),.,2,.,-10,.,.
CCC(=O)Nc1ccc(SC#N)cc1C,2,15,6,-7,40*,42*
O=C(CSc1ccccn1)Nc1nonc1[N+](=O)[O-],9,29*,-3,-12,19*,7
O=C(c1ccc(Cl)c(S(=O)(=O)N2CCCCC2)c1)N1CCN(c2ccccc2)CC1,0,2,6,-8,-1,.
COC(=O)C[C@@H]1CC[C@@H]2[C@H](COc3ccc(NC(=O)c4ccc(F)c(F)c4)cc3C(=O)N2C)O1,.,1,.,-3,.,.
COC(=O)C1CN(C2CCCC2)CCS(=O)(=O)N1Cc1cn(Cc2ccc(F)cc2)nn1 (centres undefined),.,-4,.,-8,.,.
CCCCCCCCN1C(=O)[C@@H](CC(=O)N2CCN(C(=O)OCC)CC2)C[C@@]2(C(=O)OC)C1=C[C@H](COCc1ccccc1)O[C@@H]2C,.,-4,.,1,.,.
COCC(=O)N(CCc1ccc(OC)c(OC)c1)Cc1nc2ccccc2c(=O)[nH]1,0,-1,2,8,22*,7
CC(=C/c1ccco1)/C=N/N1CCN(c2ccccc2)CC1,0,8,1,0,20*,-7
SMILES,CTSL1 counter,PRMT1 FP inh,GSTO1 inh,TDP2 inh,PAD4 inh,PAD4 confirm
CCCC(=O)N(Cc1cc(=O)[nH]c2ccccc12)c1ccc(C)cc1,-7,7,-15,-15,23*,27*
Cc1oc2cc(O)ccc2c(=O)c1Oc1ccc(F)cc1,-9,-1,-10,12,0,.
COc1ccc2c(c1)oc(=O)c1ccccc12,-1,2,10,-3,15*,23*
Cc1cc(C)c2nc(NC(=O)c3ccc4c(=O)n5c(nc4c3)CCCCC5)sc2c1,2,3,1,11,36*,28*
COc1cccc(-n2nnnc2SCC(=O)Nc2nc3c(s2)CCCC3)c1,4,0,2,5,6,.
COC(=O)C1CN(Cc2ccc(F)cc2)CCS(=O)(=O)N1Cc1cn(Cc2ccc(Cl)cc2)nn1 (centres undefined),.,0,.,6,.,.
Cc1ccc(N(C)C)cc1,.,2,.,-5,.,.
COc1ccc(C2C(C#N)=C(N)N(N(C)C)C3=C2C(=O)CCC3)cc1 (centres undefined),1,4,3,6,90*,3
N#CC1=C(N)Oc2n[nH]c(-c3cccs3)c2C1c1ccsc1 (centres undefined),1,4,21,14,17*,-10
CCn1c(CSc2nccn2C)nc2cc(C(=O)O)ccc21,0,.,21,.,35*,43*
Nc1nc(Cl)nc(N(c2ccccc2)c2ccccc2)n1,-6,0,13,6,-5,.
O=C1S/C(=C\c2cccs2)C(=O)N1c1ccc(O)cc1,5,2,15,12,-3,.
O=C(O)CC(SCC(=O)Nc1ccc(Cl)c(S(=O)(=O)N2CCOCC2)c1)C(=O)O (centres undefined),-5,43*,-4,-2,21*,5
Cc1ccc(N(Cc2cc(=O)[nH]c3ccccc23)C(=O)C(C)C)cc1,-1,-5,-16,-12,26*,24*
Cc1ccc(C(=O)NCC(=O)OCC(=O)NC2CCS(=O)(=O)C2)cc1C (centres undefined),-12,3,0,-1,35*,4
CCCCNC(=O)C1CCCN1C(=O)Nc1ccc(Cl)cc1 (centres undefined),.,-3,.,14,.,.
Cc1cc(O)ccc1N/C=C1\CCCC1=O,-2,30*,29,-10,41*,0
CSCC(=O)Nc1cc(C)on1,-2,7,0,-12,-5,.
CCC(C)NC(=O)C(Cc1ccccc1)NS(=O)(=O)c1ccc2c(c1)CCC(=O)N2 (centres undefined),-1,-6,5,11,-1,.
O=C1CC(c2ccccc2)CC(O)=C1C=Nc1ccc(Cl)cc1 (centres undefined),-6,1,-2,2,-10,.
COc1ccc(-n2ccc(=O)c3c2CCCC3=O)cc1,-1,-2,4,-13,-5,.
O=C(Cc1nnc(NC(=O)c2ccccc2)s1)N/N=C/c1ccc(O)cc1,2,-1,2,10,1,.
O=C(NCc1ccco1)c1cccs1,-3,3,1,3,-4,.
CCC(C)n1c(NC(=O)c2ccccc2)c(C#N)c2nc3ccccc3nc21 (centres undefined),2,-2,24,77*,29*,-17
O=C(OCC#CCSc1nnc(-c2ccc(Cl)cc2)o1)c1ccc(F)cc1,.,-2,.,4,.,.
